Laboratory results: ChEMBL document CHEMBL3588831, “Synthesis and in Vivo Evaluation of [123I]Melanin-Targeted Agents” (J Med Chem, 2015)

Tests used:
[1] = system: Liver; test: Biodistribution in liver of C57BL/6J mouse bearing mouse B16F0 cells at 0.37 to 1.85 MBq, iv after 48 hrs by gamma counting method; assay type: ADME, organism-based; conditions: in vivo
Summary of the method: (§1)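 Female C57BL/6J mice (5−6 weeks), s.c. inoculated on left flank with 3 × 10^5 B16F0 cells in Ca2+/Mg2+-free PBS, used 11 days later (tumors 2−12 mm). Radiotracer given via tail vein in 100 μL (~0.37 MBq for 1−24 h, 1.85 MBq for 48 h). Organs dissected, weighed, γ-counted, decay corrected. Expressed as % ID/g against injected-dose dilutions. Mean ± SEM, n = 5.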

[2] = system: Mus musculus; test: Biodistribution in tumor of C57BL/6J mouse bearing mouse B16F0 cells at 0.37 to 1.85 MBq, iv after 24 hrs by gamma counting method; assay type: ADME, organism-based; conditions: in vivo; summary of the method: as §1
[3] = system: Mus musculus; test: Biodistribution in eyes of C57BL/6J mouse bearing mouse B16F0 cells at 0.37 to 1.85 MBq, iv after 48 hrs by gamma counting method; assay type: ADME, organism-based, Eye; conditions: in vivo; summary of the method: as §1
[4] = system: Mus musculus; test: Biodistribution in small gastrointestinal tract of C57BL/6J mouse bearing mouse B16F0 cells at 0.37 to 1.85 MBq, iv after 6 hrs by gamma counting method; assay type: ADME, organism-based, Small intestine; conditions: in vivo; summary of the method: as §1
[5] = system: Spleen; test: Biodistribution in spleen of C57BL/6J mouse bearing mouse B16F0 cells at 0.37 to 1.85 MBq, iv after 1 hr by gamma counting method; assay type: ADME, organism-based; conditions: in vivo; summary of the method: as §1
[6] = system: Mus musculus; test: Biodistribution in small gastrointestinal tract of C57BL/6J mouse bearing mouse B16F0 cells at 0.37 to 1.85 MBq, iv after 1 hr by gamma counting method; assay type: ADME, organism-based, Small intestine; conditions: in vivo; summary of the method: as §1
[7] = system: Kidney; test: Biodistribution in kidney of C57BL/6J mouse bearing mouse B16F0 cells at 0.37 to 1.85 MBq, iv after 3 hrs by gamma counting method; assay type: ADME, organism-based; conditions: in vivo; summary of the method: as §1
[8] = Retention time of the compound by HPLC method; assay type: physicochemical
[9] = system: Mus musculus; test: Biodistribution in eyes of C57BL/6J mouse bearing mouse B16F0 cells at 0.37 to 1.85 MBq, iv after 3 hrs by gamma counting method; assay type: ADME, organism-based, Eye; conditions: in vivo; summary of the method: as §1
[10] = system: Liver; test: Biodistribution in liver of C57BL/6J mouse bearing mouse B16F0 cells at 0.37 to 1.85 MBq, iv after 3 hrs by gamma counting method; assay type: ADME, organism-based; conditions: in vivo; summary of the method: as §1
[11] = Stability in urine of C57BL/6J mouse bearing mouse B16F0 cells assessed as drug degradation at 0.37 to 1.85 MBq, iv after 24 hrs by radio-HPLC and radio-TLC method; assay type: ADME, organism-based; conditions: in vivo, in the assay text read “20 MBq” for “0.37 to 1.85 MBq”
Summary of the method: (§2)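 Tumor-bearing C57BL/6J mice were sampled 3 and 24 h after i.v. tracer. Tissue was sonicated in CH3CN/water (3:2) with cold iodo standard and KI, then centrifuged. Urine was diluted and spiked; plasma was spiked, with CH3CN precipitation for TLC. Intact fraction came from silica radio-TLC (spot matching standard Rf) and radio-HPLC with precolumn/C18 column switching.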

[12] = system: Kidney; test: Biodistribution in kidney of C57BL/6J mouse bearing mouse B16F0 cells at 0.37 to 1.85 MBq, iv after 1 hr by gamma counting method; assay type: ADME, organism-based; conditions: in vivo; summary of the method: as §1
[13] = system: Plasma; test: Stability in plasma of C57BL/6J mouse bearing mouse B16F0 cells assessed as drug degradation at 0.37 to 1.85 MBq, iv after 24 hrs by radio-HPLC and radio-TLC method; assay type: ADME, organism-based; conditions: in vivo, in the assay text read “20 MBq” for “0.37 to 1.85 MBq”; summary of the method: as §2
[14] = system: Mus musculus; test: Biodistribution in thyroid gland of C57BL/6J mouse bearing mouse B16F0 cells at 0.37 to 1.85 MBq, iv after 48 hrs by gamma counting method; assay type: ADME, organism-based; conditions: in vivo; summary of the method: as §1
[15] = system: Mus musculus; test: Biodistribution in large gastrointestinal tract of C57BL/6J mouse bearing mouse B16F0 cells at 0.37 to 1.85 MBq, iv after 1 hr by gamma counting method; assay type: ADME, organism-based, Large intestine; conditions: in vivo; summary of the method: as §1
[16] = system: Mus musculus; test: Biodistribution in eyes of C57BL/6J mouse bearing mouse B16F0 cells at 0.37 to 1.85 MBq, iv after 16 hrs by gamma counting method; assay type: ADME, organism-based, Eye; conditions: in vivo; summary of the method: as §1
[17] = system: Spleen; test: Biodistribution in spleen of C57BL/6J mouse bearing mouse B16F0 cells at 0.37 to 1.85 MBq, iv after 48 hrs by gamma counting method; assay type: ADME, organism-based; conditions: in vivo; summary of the method: as §1
[18] = system: Mus musculus; test: Biodistribution in large gastrointestinal tract of C57BL/6J mouse bearing mouse B16F0 cells at 0.37 to 1.85 MBq, iv after 3 hrs by gamma counting method; assay type: ADME, organism-based, Large intestine; conditions: in vivo; summary of the method: as §1
[19] = system: Mus musculus; test: Biodistribution in thyroid gland of C57BL/6J mouse bearing mouse B16F0 cells at 0.37 to 1.85 MBq, iv after 6 hrs by gamma counting method; assay type: ADME, organism-based; conditions: in vivo; summary of the method: as §1
[20] = system: Mus musculus; test: Biodistribution in large gastrointestinal tract of C57BL/6J mouse bearing mouse B16F0 cells at 0.37 to 1.85 MBq, iv after 24 hrs by gamma counting method; assay type: ADME, organism-based, Large intestine; conditions: in vivo; summary of the method: as §1
[21] = system: Spleen; test: Biodistribution in spleen of C57BL/6J mouse bearing mouse B16F0 cells at 0.37 to 1.85 MBq, iv after 16 hrs by gamma counting method; assay type: ADME, organism-based; conditions: in vivo; summary of the method: as §1
[22] = system: Mus musculus; test: Biodistribution in small gastrointestinal tract of C57BL/6J mouse bearing mouse B16F0 cells at 0.37 to 1.85 MBq, iv after 24 hrs by gamma counting method; assay type: ADME, organism-based, Small intestine; conditions: in vivo; summary of the method: as §1
[23] = system: Brain; test: Drug distribution in brain of C57BL/6J mouse bearing mouse B16F0 cells at 18 to 20 MBq, iv measured over 72 hrs by SPECT imaging study; assay type: ADME, organism-based; conditions: in vivo
Summary of the method: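 Female C57BL/6J mice bearing s.c. B16F0 tumors (11 days growth) received 18−20 MBq in 100 μL via lateral tail vein (n = 3). Isoflurane anesthesia (5% induction, 2−2.5% maintenance) on a 37 °C heating pad. Planar γ-camera imaging at 10−60 min (5 min frames), 3 and 6 h, 24, 48 and 72 h. Radioactivity localization assessed visually.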

[24] = Ratio of AUC in tumor to gastrointestinal tract of C57BL/6J mouse bearing mouse B16F0 cells at 0.37 to 1.85 MBq, iv by gamma counting method; assay type: ADME, organism-based; conditions: in vivo
Summary of the method: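 Biodistribution in B16F0-bearing C57BL/6J mice given i.v. tail-vein tracer (~0.37 MBq for 1–24 h, 1.85 MBq for 48 h). Sacrifice at 1, 3, 6, 16, 24 and 48 h, then organs dissected, weighed and γ-counted as decay-corrected % ID/g. Tumor AUC divided by each organ AUC; mean of ratios ± SEM, n = 5.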

[25] = system: Mus musculus; test: Biodistribution in tumor of C57BL/6J mouse bearing mouse B16F0 cells at 0.37 to 1.85 MBq, iv after 6 hrs by gamma counting method; assay type: ADME, organism-based; conditions: in vivo; summary of the method: as §1
[26] = system: Kidney; test: Biodistribution in kidney of C57BL/6J mouse bearing mouse B16F0 cells at 0.37 to 1.85 MBq, iv after 6 hrs by gamma counting method; assay type: ADME, organism-based; conditions: in vivo; summary of the method: as §1
[27] = system: Liver; test: Biodistribution in liver of C57BL/6J mouse bearing mouse B16F0 cells at 0.37 to 1.85 MBq, iv after 6 hrs by gamma counting method; assay type: ADME, organism-based; conditions: in vivo; summary of the method: as §1
[28] = system: Mus musculus; test: Biodistribution in eyes of C57BL/6J mouse bearing mouse B16F0 cells at 0.37 to 1.85 MBq, iv after 1 hr by gamma counting method; assay type: ADME, organism-based, Eye; conditions: in vivo; summary of the method: as §1
[29] = system: Mus musculus; test: Whole body clearance in C57BL/6J mouse bearing mouse B16F0 cells at 0.37 to 1.85 MBq, iv after 16 hrs by gamma counting method; assay type: ADME, organism-based; conditions: in vivo

Compound | Drug uptake [1] [% ID/g] | Drug uptake [2] [% ID/g] | Drug uptake [3] [% ID/g] | Drug uptake [4] [% ID/g] | Drug uptake [5] [% ID/g] | Drug uptake [6] [% ID/g] | Drug uptake [7] [% ID/g] | Retention_time [8] [min] | Drug uptake [9] [% ID/g] | Drug uptake [10] [% ID/g] | Stability [11] | Drug uptake [12] [% ID/g] | Stability [13] | Drug uptake [14] [% ID/g] | Drug uptake [15] [% ID/g] | Drug uptake [16] [% ID/g] | Drug uptake [17] [% ID/g] | Drug uptake [18] [% ID/g] | Drug uptake [19] [% ID/g] | Drug uptake [20] [% ID/g] | other results
O=C(c1ccc2c(n1)NCCC2)N1CCN(Cc2ccc([123I])cc2)CC1 | 0.2 | 12.9 | 19 | 11.5 | 3.5 | 45.6 | 9 | 16.6 | 56.4 | 13.2 | Unstable | 15.6 | Unstable | 2.1 | 7.9 | 28.6 | 0.05 | 59.6 | 2.7 | 1.7 | Drug uptake [21]: 0.3 % ID/g; Drug uptake [22]: 0.8 % ID/g; Drug uptake [23]: Not Active; Ratio [24]: 1.8; Drug uptake [25]: 32.5 % ID/g; Drug uptake [26]: 10 % ID/g; Drug uptake [27]: 6.3 % ID/g; Drug uptake [28]: 40.3 % ID/g; CL [29]: > 98%
O=C(CN1Cc2ccccc2C1=O)NC1CCN(Cc2ccc([123I])cc2)CC1 | 1.9 | 15.2 | 38.7 | 9.8 | 9.6 | 11.9 | 7.4 | 14.8 | 20.8 | 38.8 | Unstable | 8 | Unstable | 2.4 | 6.6 | 40.4 | 0.1 | 10.9 | 3.1 | 8 | Drug uptake [21]: 1.3 % ID/g; Drug uptake [22]: 3.8 % ID/g; Drug uptake [23]: Not Active; Ratio [24]: 3; Drug uptake [25]: 18.1 % ID/g; Drug uptake [26]: 5 % ID/g; Drug uptake [27]: 35.1 % ID/g; Drug uptake [28]: 13.7 % ID/g; CL [29]: > 98%
O=C(CN1Cc2ccccc2C1=O)N1C[C@H]2CN(Cc3ccc([123I])cc3)C[C@H]2C1 | 0.2 | 7.8 | 15.8 | 2.6 | 0.2 | 21.4 | 8.4 | 16.7 | 18.5 | 5.6 | Unstable | 15.8 | Unstable | 3.4 | 3.5 | 22.1 | 0.09 | 21.4 | 2.8 | 1 | Drug uptake [21]: 0.2 % ID/g; Drug uptake [22]: 0.3 % ID/g; Drug uptake [23]: Not Active; Ratio [24]: 2.9; Drug uptake [25]: 10.4 % ID/g; Drug uptake [26]: 4.1 % ID/g; Drug uptake [27]: 3.1 % ID/g; Drug uptake [28]: 18.2 % ID/g; CL [29]: > 98%
O=C(c1ccc2cccnc2n1)N1CCN(Cc2ccc([123I])cc2)CC1 | 0.7 | 14.4 | 31.6 | 6.1 | 2.6 | 14.4 | 6.2 | 12.2 | 36 | 13.4 | Unstable | 7.5 | Unstable | 5.3 | 3.2 | 32.9 | 0.2 | 11.9 | 3.5 | 1.4 | Drug uptake [21]: 0.8 % ID/g; Drug uptake [22]: 0.9 % ID/g; Drug uptake [23]: Not Active; Ratio [24]: 5.5; Drug uptake [25]: 19.4 % ID/g; Drug uptake [26]: 5.2 % ID/g; Drug uptake [27]: 10.1 % ID/g; Drug uptake [28]: 32 % ID/g; CL [29]: > 98%
